The source made the active and inactive calls. The calls are words filed in the database; no cut-off is given here.
Legend:
[1] = Selectivity for PTP1B to human recombinant SHP1
[2] = molecular target: Tyrosine-protein phosphatase non-receptor type 6 (Homo sapiens, UniProt P29350); assay: Inhibition of human recombinant SHP1
[3] = molecular target: Receptor-type tyrosine-protein phosphatase F (Homo sapiens, UniProt P10586); assay: Inhibition of human recombinant LAR
[4] = molecular target: Receptor-type tyrosine-protein phosphatase epsilon (Homo sapiens, UniProt P23469); assay: Inhibition of human recombinant PTPepsilon
Sequence of Receptor-type tyrosine-protein phosphatase epsilon (P23469 whole entry): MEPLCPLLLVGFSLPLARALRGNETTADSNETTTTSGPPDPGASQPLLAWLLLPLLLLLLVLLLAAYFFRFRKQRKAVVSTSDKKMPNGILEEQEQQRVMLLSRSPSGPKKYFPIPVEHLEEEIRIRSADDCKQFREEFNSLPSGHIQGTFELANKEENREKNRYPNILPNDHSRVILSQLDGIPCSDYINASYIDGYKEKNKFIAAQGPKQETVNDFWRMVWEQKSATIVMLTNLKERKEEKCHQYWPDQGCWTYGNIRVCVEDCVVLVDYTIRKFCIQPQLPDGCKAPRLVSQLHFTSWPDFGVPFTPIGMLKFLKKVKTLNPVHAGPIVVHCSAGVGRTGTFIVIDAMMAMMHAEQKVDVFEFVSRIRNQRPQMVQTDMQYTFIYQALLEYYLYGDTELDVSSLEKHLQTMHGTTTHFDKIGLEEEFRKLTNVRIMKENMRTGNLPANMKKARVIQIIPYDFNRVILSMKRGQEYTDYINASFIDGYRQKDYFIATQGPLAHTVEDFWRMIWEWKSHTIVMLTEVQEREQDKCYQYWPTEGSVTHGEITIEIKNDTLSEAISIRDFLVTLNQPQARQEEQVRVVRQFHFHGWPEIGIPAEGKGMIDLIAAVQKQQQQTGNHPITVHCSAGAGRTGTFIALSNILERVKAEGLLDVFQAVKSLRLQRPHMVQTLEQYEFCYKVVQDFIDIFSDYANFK

[5] = molecular target: T1, Tyrosine-protein phosphatase non-receptor type 1 (Homo sapiens, UniProt P18031); assay: Inhibition of PTP1B by pNPP assay
T1 sequence (P18031 whole entry): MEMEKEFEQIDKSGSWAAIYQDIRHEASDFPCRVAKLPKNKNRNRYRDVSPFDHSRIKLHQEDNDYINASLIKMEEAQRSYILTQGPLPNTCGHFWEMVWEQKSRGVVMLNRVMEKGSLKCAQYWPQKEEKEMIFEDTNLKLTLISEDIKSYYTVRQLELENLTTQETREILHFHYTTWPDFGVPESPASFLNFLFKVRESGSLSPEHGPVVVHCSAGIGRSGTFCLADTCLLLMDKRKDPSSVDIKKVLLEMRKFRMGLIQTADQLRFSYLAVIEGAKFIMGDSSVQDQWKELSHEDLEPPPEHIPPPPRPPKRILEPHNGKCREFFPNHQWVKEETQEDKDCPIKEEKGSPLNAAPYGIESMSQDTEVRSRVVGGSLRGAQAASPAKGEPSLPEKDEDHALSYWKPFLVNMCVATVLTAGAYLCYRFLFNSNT

[6] = molecular target: T2, Tyrosine-protein phosphatase non-receptor type 2 (Homo sapiens, UniProt P17706); assay: Inhibition of TCPTP by pNPP assay
T2 sequence (P17706 whole entry): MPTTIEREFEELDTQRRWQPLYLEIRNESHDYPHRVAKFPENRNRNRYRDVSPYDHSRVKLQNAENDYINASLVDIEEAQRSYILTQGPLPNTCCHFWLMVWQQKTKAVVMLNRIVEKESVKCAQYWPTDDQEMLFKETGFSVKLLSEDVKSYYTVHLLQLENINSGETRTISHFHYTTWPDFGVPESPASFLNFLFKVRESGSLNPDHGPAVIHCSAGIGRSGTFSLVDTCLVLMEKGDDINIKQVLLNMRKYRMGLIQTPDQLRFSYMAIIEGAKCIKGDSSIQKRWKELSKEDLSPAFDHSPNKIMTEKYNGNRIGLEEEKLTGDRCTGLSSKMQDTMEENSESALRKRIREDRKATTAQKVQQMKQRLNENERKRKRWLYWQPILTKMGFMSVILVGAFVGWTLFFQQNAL

[7] = molecular target: Receptor-type tyrosine-protein phosphatase alpha (Homo sapiens, UniProt P18433); assay: Inhibition of human recombinant PTPalpha
Sequence of Receptor-type tyrosine-protein phosphatase alpha (P18433 whole entry): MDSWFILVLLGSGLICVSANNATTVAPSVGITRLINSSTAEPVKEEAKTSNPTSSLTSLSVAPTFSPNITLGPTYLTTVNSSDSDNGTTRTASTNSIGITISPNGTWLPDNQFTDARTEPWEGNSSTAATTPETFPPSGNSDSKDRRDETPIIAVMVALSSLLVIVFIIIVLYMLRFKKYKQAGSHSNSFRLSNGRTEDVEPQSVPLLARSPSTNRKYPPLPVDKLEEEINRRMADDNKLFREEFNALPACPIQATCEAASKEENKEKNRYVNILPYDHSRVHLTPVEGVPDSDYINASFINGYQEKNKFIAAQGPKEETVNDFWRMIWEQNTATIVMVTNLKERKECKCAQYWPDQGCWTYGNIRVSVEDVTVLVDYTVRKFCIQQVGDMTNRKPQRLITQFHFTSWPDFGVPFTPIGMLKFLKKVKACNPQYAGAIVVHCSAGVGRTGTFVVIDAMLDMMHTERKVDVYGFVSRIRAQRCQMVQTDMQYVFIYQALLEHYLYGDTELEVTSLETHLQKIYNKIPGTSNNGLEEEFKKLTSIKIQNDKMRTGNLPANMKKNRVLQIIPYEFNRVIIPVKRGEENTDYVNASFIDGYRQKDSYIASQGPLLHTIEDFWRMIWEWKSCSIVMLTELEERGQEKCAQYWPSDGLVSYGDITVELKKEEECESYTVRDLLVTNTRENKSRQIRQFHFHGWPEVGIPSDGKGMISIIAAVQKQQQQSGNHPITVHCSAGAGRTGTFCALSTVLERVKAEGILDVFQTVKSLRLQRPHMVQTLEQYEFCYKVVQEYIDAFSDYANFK

[8] = test system: L6; assay: Increase in glucose uptake in rat L6 cells at 1 uM after 3 hrs in presence of insulin relative to basal; type: functional; settings: in the assay text read “after 2.5 hrs” for “after 3 hrs”
Method in brief: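 Differentiated rat L6 myotubes (day 5) were serum-starved 2 h, exposed to 1.0 µM compound for 2.5 h, then stimulated 30 min with 1, 10 or 100 nM insulin. 2-Deoxy[1,2-3H]glucose uptake was read over 10 min (0.1 mM glucose, HEPES saline pH 7.4). Radioactivity from 0.1% Triton lysates was normalised to protein and expressed relative to basal/DMSO-treated cells.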

[9] = test system: L6; assay: Increase in glucose uptake in rat L6 cells at 1 uM after 3 hrs in absence of insulin relative to basal; type: functional
Method in brief: (§1)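 Rat L6 myoblasts grown in α-DMEM with 10% FBS at 37 °C under 5% CO2, then differentiated in α-DMEM with 2% FBS. Used as myotubes on day 5 after 2 h serum-free starvation (0.2% BSA). Compound at 250 nM–2 µM for 3 h without insulin. 2-Deoxy[1,2-3H]glucose uptake measured over 10 min in HEPES saline, pH 7.4, 0.1 mM glucose. Lysate counts normalised to protein, given as % of basal/0.2% DMSO cells.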

[10] = molecular target: Insulin receptor (Homo sapiens) (UniProt P06213); assay: Increase in human IRbeta phosphorylation expressed in CHO cells; type: cell-based
Method in brief: (§2)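 CHO cells stably carrying human insulin receptor were grown near-confluent, then starved 2 h in serum-free Ham's F-12. Compound was given for 3 h, followed by 10 nM insulin for 10 min. Lysates were run on 8% SDS-PAGE and western blotted for phospho-IR (Tyr1162/1163), phospho-Akt (Ser473) and β-actin, with ECL detection.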

[11] = molecular target: RAC-alpha serine/threonine-protein kinase (Homo sapiens) (UniProt P31749); assay: Increase in human Akt phosphorylation expressed in CHO cells; type: cell-based; method in brief: as §2
Sequence of RAC-alpha serine/threonine-protein kinase (Homo sapiens) (P31749 whole entry): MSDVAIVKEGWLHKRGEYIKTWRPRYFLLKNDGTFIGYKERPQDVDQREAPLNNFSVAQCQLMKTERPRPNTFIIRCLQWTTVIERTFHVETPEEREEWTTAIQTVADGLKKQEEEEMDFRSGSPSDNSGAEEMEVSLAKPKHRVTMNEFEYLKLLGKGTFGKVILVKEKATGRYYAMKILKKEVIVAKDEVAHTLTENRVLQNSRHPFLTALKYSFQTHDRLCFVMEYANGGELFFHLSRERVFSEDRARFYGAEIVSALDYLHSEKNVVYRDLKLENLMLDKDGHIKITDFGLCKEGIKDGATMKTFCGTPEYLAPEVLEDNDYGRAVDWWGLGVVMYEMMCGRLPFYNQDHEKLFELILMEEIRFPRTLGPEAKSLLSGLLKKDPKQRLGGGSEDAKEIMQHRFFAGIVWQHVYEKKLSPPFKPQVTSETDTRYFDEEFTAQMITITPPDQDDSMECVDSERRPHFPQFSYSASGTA

[12] = test system: L6; assay: Increase in glucose uptake in rat L6 cells after 3 hrs in absence of insulin; type: functional, cell-based; method in brief: as §1

Sequence of Tyrosine-protein phosphatase non-receptor type 6 (P29350 whole entry): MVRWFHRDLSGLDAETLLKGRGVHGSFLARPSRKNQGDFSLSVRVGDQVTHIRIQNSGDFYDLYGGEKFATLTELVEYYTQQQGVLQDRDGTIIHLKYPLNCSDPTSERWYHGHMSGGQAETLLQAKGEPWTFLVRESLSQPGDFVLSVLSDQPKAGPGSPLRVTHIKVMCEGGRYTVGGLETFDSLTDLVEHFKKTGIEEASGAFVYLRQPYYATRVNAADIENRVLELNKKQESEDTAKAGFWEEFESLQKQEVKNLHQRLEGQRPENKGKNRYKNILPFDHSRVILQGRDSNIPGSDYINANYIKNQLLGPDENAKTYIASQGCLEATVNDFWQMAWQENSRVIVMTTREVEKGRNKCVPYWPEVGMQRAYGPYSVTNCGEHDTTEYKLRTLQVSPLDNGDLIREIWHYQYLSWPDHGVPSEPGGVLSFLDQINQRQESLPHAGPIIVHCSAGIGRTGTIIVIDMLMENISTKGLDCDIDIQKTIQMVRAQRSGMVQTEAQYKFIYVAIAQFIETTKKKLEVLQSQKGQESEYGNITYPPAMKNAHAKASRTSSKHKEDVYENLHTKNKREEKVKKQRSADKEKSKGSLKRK
Sequence of Receptor-type tyrosine-protein phosphatase F (P10586 whole entry): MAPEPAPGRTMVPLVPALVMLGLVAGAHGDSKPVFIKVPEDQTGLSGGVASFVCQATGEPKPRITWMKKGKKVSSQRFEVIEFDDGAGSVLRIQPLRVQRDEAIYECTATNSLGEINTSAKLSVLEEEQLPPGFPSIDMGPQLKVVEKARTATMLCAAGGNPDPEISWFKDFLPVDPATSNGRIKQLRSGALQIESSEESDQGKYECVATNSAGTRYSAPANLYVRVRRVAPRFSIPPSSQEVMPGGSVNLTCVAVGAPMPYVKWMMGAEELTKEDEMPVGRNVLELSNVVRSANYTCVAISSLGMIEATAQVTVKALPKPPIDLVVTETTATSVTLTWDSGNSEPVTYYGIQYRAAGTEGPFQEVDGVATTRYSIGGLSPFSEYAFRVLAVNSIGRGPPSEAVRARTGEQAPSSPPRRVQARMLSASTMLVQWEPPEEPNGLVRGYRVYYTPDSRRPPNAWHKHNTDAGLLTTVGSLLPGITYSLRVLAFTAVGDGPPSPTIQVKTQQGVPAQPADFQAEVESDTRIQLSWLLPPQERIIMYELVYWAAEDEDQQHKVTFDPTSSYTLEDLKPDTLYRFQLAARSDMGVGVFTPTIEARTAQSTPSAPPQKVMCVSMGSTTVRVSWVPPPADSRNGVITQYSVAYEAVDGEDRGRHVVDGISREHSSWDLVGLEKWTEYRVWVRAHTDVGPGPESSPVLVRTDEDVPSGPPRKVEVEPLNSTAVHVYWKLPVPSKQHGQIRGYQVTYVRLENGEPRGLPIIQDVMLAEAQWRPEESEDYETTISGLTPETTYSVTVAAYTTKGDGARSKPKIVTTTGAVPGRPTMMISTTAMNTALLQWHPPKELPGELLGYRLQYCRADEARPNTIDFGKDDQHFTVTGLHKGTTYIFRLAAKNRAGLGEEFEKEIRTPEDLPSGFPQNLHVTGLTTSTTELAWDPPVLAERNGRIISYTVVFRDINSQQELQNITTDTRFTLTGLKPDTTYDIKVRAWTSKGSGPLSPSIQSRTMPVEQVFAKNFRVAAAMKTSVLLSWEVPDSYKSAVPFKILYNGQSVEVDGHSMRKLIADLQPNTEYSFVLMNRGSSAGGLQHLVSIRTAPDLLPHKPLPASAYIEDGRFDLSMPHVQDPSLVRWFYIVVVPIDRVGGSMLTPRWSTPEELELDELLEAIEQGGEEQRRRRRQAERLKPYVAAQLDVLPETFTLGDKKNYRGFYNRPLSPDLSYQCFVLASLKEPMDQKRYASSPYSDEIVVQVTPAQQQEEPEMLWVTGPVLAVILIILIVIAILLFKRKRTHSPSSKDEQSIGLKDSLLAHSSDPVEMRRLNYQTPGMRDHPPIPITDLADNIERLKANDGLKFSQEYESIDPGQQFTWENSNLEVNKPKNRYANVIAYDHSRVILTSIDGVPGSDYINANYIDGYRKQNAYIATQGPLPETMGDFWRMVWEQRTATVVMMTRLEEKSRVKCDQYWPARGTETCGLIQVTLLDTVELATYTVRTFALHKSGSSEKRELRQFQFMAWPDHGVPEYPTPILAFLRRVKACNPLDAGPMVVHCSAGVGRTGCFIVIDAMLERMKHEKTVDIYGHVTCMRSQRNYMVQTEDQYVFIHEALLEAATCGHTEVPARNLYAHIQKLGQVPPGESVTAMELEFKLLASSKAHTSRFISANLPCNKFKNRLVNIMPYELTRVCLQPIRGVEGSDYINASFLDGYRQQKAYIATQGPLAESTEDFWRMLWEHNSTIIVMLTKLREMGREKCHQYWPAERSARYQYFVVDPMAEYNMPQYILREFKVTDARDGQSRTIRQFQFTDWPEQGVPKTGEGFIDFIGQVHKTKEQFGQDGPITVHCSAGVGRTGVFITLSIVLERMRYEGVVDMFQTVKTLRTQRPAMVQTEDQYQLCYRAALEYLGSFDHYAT

| Structure (SMILES) | Ratio [1] | IC50 [2] | IC50 [3] | IC50 [4] | IC50 [5] | IC50 [6] | IC50 [7] | Activity [8] | Activity [9] | Activity [10] | Activity [11] | Activity [12] |
| --- | --- | --- | --- | --- | --- | --- | --- | --- | --- | --- | --- | --- |
| CC1(C)CC[C@]2(C(=O)O)CC[C@]3(C)C(=CC[C@@H]4[C@@]5(C)CC[C@H](OC(=O)CC(C)(C)C(=O)O)C(C)(C)[C@@H]5CC[C@]43C)[C@@H]2C1 | 2 | 12.4 µM | > 40 µM | > 40 µM | 2.33 µM | 1.38 µM | > 40 µM |  |  |  |  |  |
| CC1(C)CC[C@]2(CCCCC(=O)O)CC[C@]3(C)C(=CC[C@@H]4[C@@]5(C)CC[C@H](O)C(C)(C)[C@@H]5CC[C@]43C)[C@@H]2C1 | 2 | 5.2 µM | > 40 µM | > 40 µM | 1.33 µM | 1.11 µM | > 40 µM |  |  |  |  |  |
| CC1(C)CC[C@]2(C(=O)N[C@@H](Cc3ccccc3)C(=O)O)CC[C@]3(C)C(=CC[C@@H]4[C@@]5(C)CC[C@H](O)C(C)(C)[C@@H]5CC[C@]43C)[C@@H]2C1 |  | 12.6 µM |  |  | 3.31 µM |  |  |  |  |  |  |  |
| CC1(C)CC[C@]2(CCCCC(=O)N[C@@H](Cc3ccccc3)C(=O)O)CC[C@]3(C)C(=CC[C@@H]4[C@@]5(C)CC[C@H](O)C(C)(C)[C@@H]5CC[C@]43C)[C@@H]2C1 | 2 | 4.08 µM | > 40 µM | > 40 µM | 0.57 µM | 0.63 µM | > 40 µM |  |  |  |  |  |
| CC1(C)CC[C@]2(CCCCC(=O)NC(Cc3ccc4c(c3)OCO4)C(=O)O)CC[C@]3(C)C(=CC[C@@H]4[C@@]5(C)CC[C@H](O)C(C)(C)[C@@H]5CC[C@]43C)[C@@H]2C1 (stereo partly drawn) | 2 | 0.71 µM | > 40 µM | > 40 µM | 0.44 µM | 0.6 µM | > 40 µM |  |  |  |  |  |
| C[C@H]1[C@H](C)CC[C@]2(C(=O)O)CC[C@]3(C)C(=CC[C@@H]4[C@@]5(C)C[C@@H](O)[C@H](O)C(C)(C)[C@@H]5CC[C@]43C)[C@H]12 [COROSOLIC ACID] | 2 | 24.6 µM | > 40 µM | > 40 µM | 5.49 µM | 11.3 µM | > 40 µM |  |  |  |  |  |
| C[C@H]1[C@H](C)CC[C@]2(C(=O)O)CC[C@]3(C)C(=CC[C@@H]4[C@@]5(C)CC[C@H](O)C(C)(C)[C@@H]5CC[C@]43C)[C@H]12 [URSOLIC ACID] |  | 25.8 µM | > 40 µM | > 40 µM |  | 3.33 µM | > 40 µM |  |  |  |  |  |
| CC1(C)CC[C@]2(C(=O)O)CC[C@]3(C)C(=CC[C@@H]4[C@@]5(C)CC[C@H](O)C(C)(C)[C@@H]5CC[C@]43C)[C@@H]2C1 [OLEANOLIC_ACID] |  |  | > 40 µM | > 40 µM |  |  | > 40 µM |  |  |  |  |  |
| CC1(C)CC[C@]2(C(=O)O)CC[C@]3(C)C(=CC[C@@H]4[C@@]5(C)CC[C@H](OCc6ccc(C(=O)O)cc6)C(C)(C)[C@@H]5CC[C@]43C)[C@@H]2C1 | 2 | 4.05 µM | > 40 µM | > 40 µM | 0.54 µM | 0.47 µM | > 40 µM |  |  |  |  |  |
| CC1(C)CC[C@]2(CCCCC(=O)N[C@@H](Cc3ccccc3)C(=O)O)CC[C@]3(C)C(=CC[C@@H]4[C@@]5(C)CC[C@H](OCc6ccc(C(=O)O)cc6)C(C)(C)[C@@H]5CC[C@]43C)[C@@H]2C1 | 2 | 0.89 µM | > 40 µM | > 40 µM | 0.15 µM | 0.16 µM | > 40 µM | 20% | 40% | Dose-dependent effect | Active | Dose-dependent effect |
| C[C@H]1[C@H](C)CC[C@]2(C)CC[C@]3(C)C(=CC(=O)[C@@H]4[C@@]5(C)CC[C@@H](O)[C@](C)(C(=O)O)[C@@H]5CC[C@]43C)[C@H]12 [11-KETO BOSWELLIC ACID] |  |  |  |  | 8.04 µM | 9.45 µM |  |  |  |  |  |  |
| Cc1ccc(CC(NC(=O)CCCC[C@]23CCC(C)(C)C[C@H]2C2=CC[C@@H]4[C@@]5(C)CC[C@H](O)C(C)(C)[C@@H]5CC[C@@]4(C)[C@]2(C)CC3)C(=O)O)cc1 (stereo partly drawn) |  |  |  |  | 0.65 µM | 0.66 µM |  |  |  |  |  |  |
| CSCC[C@H](NC(=O)CCCC[C@]12CCC(C)(C)C[C@H]1C1=CC[C@@H]3[C@@]4(C)CC[C@H](O)C(C)(C)[C@@H]4CC[C@@]3(C)[C@]1(C)CC2)C(=O)O |  |  |  |  | 0.55 µM | 0.75 µM |  |  |  |  |  |  |
| CC1(C)CC[C@]2(CCCCC(=O)NC(Cc3ccccc3Cl)C(=O)O)CC[C@]3(C)C(=CC[C@@H]4[C@@]5(C)CC[C@H](O)C(C)(C)[C@@H]5CC[C@]43C)[C@@H]2C1 (stereo partly drawn) |  |  |  |  | 0.56 µM | 0.55 µM |  |  |  |  |  |  |
| C[C@H]1[C@H](C)CC[C@]2(C(=O)O)CC[C@]3(C)C(=CC[C@@H]4[C@@]5(C)C[C@@H](O)[C@H](O)[C@@](C)(CO)[C@@H]5CC[C@]43C)[C@H]12 [ASIATIC ACID] |  |  |  |  | > 20 µM | > 20 µM |  |  |  |  |  |  |
| CC1(C)CC[C@]2(CCCCC(=O)N[C@@H](Cc3cnc[nH]3)C(=O)O)CC[C@]3(C)C(=CC[C@@H]4[C@@]5(C)CC[C@H](O)C(C)(C)[C@@H]5CC[C@]43C)[C@@H]2C1 |  |  |  |  | 4.62 µM | 4.31 µM |  |  |  |  |  |  |
| CC1(C)CC[C@]2(CCC(=O)O)CC[C@]3(C)C(=CC[C@@H]4[C@@]5(C)CC[C@H](O)C(C)(C)[C@@H]5CC[C@]43C)[C@@H]2C1 | 2 | 27.4 µM | > 40 µM | > 40 µM | 2.1 µM | 2.77 µM | > 40 µM |  |  |  |  |  |
